DENV2 CPE rescue: inhibitors of DENV2 cytopathic effect, primary screen, cell-based, plate reader, single concentration. DENV2-infected cells, cytopathic effect rescue. CPE inhibition, % at 9.99 µM. 1.7% of 350,000 active. AID 651640, 2012; in the data active means CPE inhibition above about 20%, passing the limit was not always enough; tested in BHK-21 cells;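 further: 0% = median of neutral control wells and 100% = median of positive control wells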
S100A4 MyoIIA: inhibitors of S100A4-myosin IIA peptide binding, primary screen, biochemical, fluorescence polarization, TAMRA-MyoIIA peptide | Protein S100-A4 (Homo sapiens), P26447 | 0.14% of 360,000 active | inhibition, % at 10.7 µM;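 active means mean inhibition of at least 70% across replicates, with every replicate also reaching that level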
Target sequence (P26447 whole entry, looked up): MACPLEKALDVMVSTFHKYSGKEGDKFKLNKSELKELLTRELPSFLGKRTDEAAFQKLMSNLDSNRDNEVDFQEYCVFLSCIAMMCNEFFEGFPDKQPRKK
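Material: S100A4 monomer protein / Buffer or medium: 50 mM HEPES pH 7.2, 10 mM CaCl2, 100 mM KCl / Times: 5 min incubation before reading / Benchmarks: neutral control DMSO, positive control TFP / Reagent: labelled myosin peptide probe, 5 nM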
SIRT5 block: SIRT5 desuccinylase inhibitors, primary screen, biochemical, fluorescence imaging, single point, set 5; NAD-dependent protein deacylase sirtuin-5, mitochondrial (Homo sapiens), Q9NXA8; inhibition, % at 15 µM; AID 652115, 2013; 1.1% of 330,000 active; Purified SirT5, succinyl-peptide AMC, trypsin-coupled fluorescence; in the data active means inhibition above about 15%
Target sequence (Q9NXA8 whole entry, looked up): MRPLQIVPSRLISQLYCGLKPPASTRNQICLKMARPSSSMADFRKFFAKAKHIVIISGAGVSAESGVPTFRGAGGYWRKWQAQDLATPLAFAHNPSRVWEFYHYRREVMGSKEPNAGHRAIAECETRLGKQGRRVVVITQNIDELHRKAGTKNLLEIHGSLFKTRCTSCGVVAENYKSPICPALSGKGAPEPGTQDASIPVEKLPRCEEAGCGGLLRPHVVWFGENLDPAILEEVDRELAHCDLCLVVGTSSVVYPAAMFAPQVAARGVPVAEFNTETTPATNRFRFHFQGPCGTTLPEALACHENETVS
PGC1a acetyl inh: inhibitors of PGC1a acetylation signal, primary screen, cell-based, U2OS, AlphaScreen, inhibitor mode; AlphaScreen anti-acetyl-lysine; with virally co-expressed GCN5 acetyltransferase; inhibition, % at 15.6 µM; 0.17% of 350,000 active;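 active means every replicate shows inhibition of at least 40%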;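 further: 0% = neutral control wells and 100% = positive control wells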
Statin myotox sup: suppressors of statin myotoxicity in C2C12 myotubes, primary screen, cell-based, single point, plate reader; C2C12 myotubes + simvastatin, ATP luminescence, 48 h; scaled: DMSO 0, geranylgeraniol control 100; rescue of ATP level, % at 7.49 µM; 0.78% of 330,000 active; AID 602340, 2012;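 active means mean ATP rescue above about 67%, or every replicate alone reaching that limit, limit read from the data, passing the limit was not always enough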;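 further: myotubes were challenged with 10 µM simvastatin during compound exposure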
Starred values were filed as active, the others as inactive; ? = inconclusive; . = not tested or not shown; ! = not confirmed by another sample. Shown are actives, neighbours in structure and some others; about 2.9% of the full set was active somewhere.

SMILES | DENV2 CPE rescue | S100A4 MyoIIA | SIRT5 block | PGC1a acetyl inh | Statin myotox sup
Cc1ccccc1S(=O)(=O)N1CC(=O)N2[C@@H](CO)[C@@H](c3ccc(C#CC4CC4)cc3)[C@@H]2C1 | -1 | 21 | 5 | -2 | .
O=C(C1CCCCC1)N1C[C@H](n2cc(-c3ccc(F)cc3)nn2)[C@@H](O)C[C@@H]1c1ccccc1 | 15 | -1 | 2 | 9 | 10
Cc1ccc(S(=O)(=O)N[C@@H]2CC[C@H](CC(=O)NCc3ccc(Cl)c(Cl)c3)O[C@H]2CO)cc1 | 22* | 2 | 3 | 7 | -10
Cc1ccc(S(=O)(=O)Nc2ccc3c(c2)C(=O)N([C@H](C)CO)C[C@H](C)[C@@H](CN(C)S(=O)(=O)c2ccc(F)cc2)OCCCC[C@@H](C)O3)cc1 | -1 | 0 | 9 | 3 | .
Cc1ccc(Cn2c(=O)c3ccccc3n3c(CCC(=O)O)nnc23)cc1 | -2 | 5 | . | 4 | 17
C[C@@H]1CCCCO[C@@H](CN(C)Cc2ccc(C(F)(F)F)cc2)[C@@H](C)CN([C@H](C)CO)C(=O)c2cc(NC(=O)CCC(F)(F)F)ccc2O1 | -7 | -3 | 0 | -4 | 15
COc1ccccc1S(=O)(=O)N(C)C[C@H]1OCc2ccccc2-c2c(n(C)c3ccccc23)C(=O)N([C@H](C)CO)C[C@@H]1C | ? | 0 | 15* | 19 | .
COc1cccc(-c2ccc3c(c2)[C@@H]2[C@@H](CCN2C(=O)NC2CCCC2)[C@@H](CO)N3C)c1 | -22 | 4 | 2 | -12 | 5
O=C1C2(CCC13COC(c1ccc(O)cc1)OC3)COC(c1ccc(O)cc1)OC2 (stereo unspecified) | . | . | . | -26 | 0
CC(C)C[C@@H](CN1C(=O)C(=O)NC[C@@H]1CC(C)C)NC(=O)Cc1ccccc1 | 43* | -4 | . | -3 | 21
C[C@H]1CN([C@@H](C)CO)C(=O)c2cc(NC(=O)c3ccncc3)ccc2O[C@H]1CN(C)Cc1ccc(C(=O)O)cc1 | 42*! | 17 | 1 | 4 | 1
O=S(=O)(c1ccc(F)cc1)N1CCCCN2[C@H](C1)[C@@H](c1ccc(-c3ccccc3)cc1)[C@@H]2CO | 6 | -1 | -3 | -7 | .
CCOC(=O)NC(=O)CSc1nnnn1-c1ccc(C)cc1 | . | . | . | 94* | -1
NCC[C@H]1CC[C@@H](NC(=O)Nc2ccc(F)cc2)[C@H](CO)O1 | -11 | 3 | 4 | 5 | -2
C[C@H]1CN([C@@H](C)CO)C(=O)c2cccc(NS(=O)(=O)c3ccccc3)c2O[C@H]1CN(C)Cc1ccc(C(=O)O)cc1 | -1 | 2 | -4 | 7 | -13
CCCCc1ccc(S(=O)(=O)NCCc2ccncc2)cc1 | . | . | . | -14 | 126*
COC(=O)C1=C(C)N(Cc2ccccc2C(F)(F)F)C(=NCc2ccc3c(c2)OCO3)NC1c1cccc(F)c1 (stereo unspecified) | 0 | 3 | 17* | . | .
C[C@@H]1CCCCO[C@@H](CN(C)Cc2ccncc2)[C@H](C)CN([C@H](C)CO)C(=O)c2cc(NS(=O)(=O)c3cn(C)cn3)ccc2O1 | -1 | 2 | -5 | -21 | .
C[C@@H]1CN([C@@H](C)CO)C(=O)CCCn2nncc2CO[C@H]1CN(C)C(=O)Nc1ccc(C(C)(C)C)cc1 | 22* | -6 | 2 | -4 | 5
COC(=O)C[C@H]1CC[C@@H]2[C@H](COc3ccc(NC(=O)c4ccccc4)cc3C(=O)N2C)O1 | 4 | 13 | -6 | 10 | 7
Cc1ccc(S(=O)(=O)Nc2ccc3c(c2)C(=O)N([C@H](C)CO)C[C@@H](C)[C@H](CN(C)C(=O)Nc2ccc4c(c2)OCO4)OCCCC[C@@H](C)O3)cc1 | -6 | -6 | 2 | 4 | .
C[C@@H]1CN([C@H](C)CO)C(=O)c2cccc(NC(=O)Nc3ccc(F)cc3)c2O[C@@H]1CN(C)C(=O)Nc1ccc(F)cc1 | 7 | 5 | 0 | 2 | -5
CNC[C@H]1Oc2c(NC(=O)Nc3ccc4c(c3)OCO4)cccc2C(=O)N([C@@H](C)CO)C[C@H]1C | -2 | 5 | 99* | 4 | -60
COc1cccc(-c2ccc(C3[C@H]4CNC[C@@H]3N4C(=O)Nc3ccc(C(F)(F)F)cc3)cc2)c1 (stereo partly specified) | 33*! | . | . | 4 | .
CC(C)C(=O)Nc1ccc2c(c1)C(=O)N(C)[C@H]1CC[C@H](CC(=O)NCc3ccccc3)O[C@@H]1CO2 | -1 | 51 | 3 | 7 | 21
C[C@H](CO)N1C[C@H](C)[C@H](CN(C)Cc2ccc(C(=O)O)cc2)OCCCC[C@H](C)Oc2ccc(NC(=O)c3ccncc3)cc2C1=O | -5 | -1 | -4 | -9 | .
